The source of these data is article PMC5071636 (Acta Pharmaceutica Sinica. B, 2016).

In data set [1] the test system is eEF2 phosphorylation in H1299 cells. The data set is described as follows: Western blot of phospho-eEF2 in H1299 cells. It is filed as cell-based, human. Particulars: 6 h treatment.
In a further data set the test system is eEF2K in cells. The note with it: cited from earlier work.
Data set [2] deals with eEF2 phosphorylation in MDA-MB-453 cells. The data set is described as follows: Western blot of phospho-eEF2. It is filed as cell-based, human. Put shortly:
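MDA-MB-453 grown in L15 with 10% FBS, 1 mmol/L pyruvate, 0.5 mg/mL geneticin, no CO2. Seeded at 2×10^5 cells/well; 24 h later given test compound at several concentrations for 6 h. Lysed in 2× SDS loading buffer, 95 °C 10 min, on 10% gels to PVDF, milk-blocked. Probed overnight at 4 °C for phospho-eEF2 Thr56 and eEF2, β-actin loading control. Fluorescent secondary read-out. Three independent experiments in duplicate, mean ±SEM.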

The test system of the next data set is cells. The note with it: at high concentrations; cited from earlier work.
For data set [3], the system named is eEF2 phosphorylation in HCT116 cells. The data set is described as follows: Western blot of phospho-eEF2 in HCT116 cells. It counts as cell-based, human. The note with it: 6 h treatment.
A further data set has as its system eEF2K. Particulars: cited from earlier work.

`CCn1c(=O)c2cc(C(N)=O)c(N)nc2n(C2CC2)c1=O` [A484954]: the “effect on eEF2 phosphorylation (p-eEF2)” value in data set [1] is “capable of inhibiting eEF2 phosphorylation”; in data set [2] (MDA-MB-453 cells, 6 h treatment) it was “capable of inhibiting eEF2 phosphorylation”; in data set [3] it was “capable of inhibiting eEF2 phosphorylation”. For the same compound, in the data set on eEF2K in cells, the “potency on eEF2K in cells” value is reported as “rather low potency”. For the same compound, the “total protein level of eEF2” value in data set [2] (in the cell) was “not affected”. Besides, the cytotoxicity entry in the data set with cells is “cytotoxic at high concentrations”.
`CCCCCCCCCCCCCCCC[n+]1ccn(Cc2ccccc2)c1C.[I-]` [NH125, 1-Benzyl-3-cetyl-2-methylimidazolium iodide]: the “effect on eEF2 phosphorylation in vivo” value in the data set on eEF2K in cells is listed as “promotes eEF2 phosphorylation”. Also, the “effect on eEF2K activity in vitro” value in the data set with eEF2K is listed as “inhibits eEF2K activity”.
Consider `c1cnc2sccc2c1` [Thieno [2,3-b] pyridine], for which the “inhibitory effects on eEF2K in cells” value in the data set on eEF2K in cells is “weak inhibitory effects”.
